The values that follow come from ChEMBL document CHEMBL4609986 (Bioorg Med Chem, 2020).

The structures appear in SMILES notation.

One may read the inhibition as the change of the read-out against control, counted positive when it falls. Broadly, the EC50 is the midpoint of the concentration-response curve. For orientation: CC50 means the concentration at which the toxic effect on the cells reaches its halfway point. Usually Kd stands for the constant that tells how readily two partners part at equilibrium. Low readings indicate a tighter complex, high ones a looser complex.

Data set [1] concerns the target T1, Aurora kinase B (Homo sapiens, UniProt Q96GD4). The experiment in a line: Inhibition of AURKB in human HEK293T cells assessed as reduction in cell viability at 10 uM measured after 48 hrs. As to conditions: hek-293t. The format is cell-based. The gist of the method: (§1)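 HEK293T cells treated 48 h with the compound alone or combined with a second kinase inhibitor at the stated level, then fixed, stained and counted. Cell number expressed as a percentage of untreated wells; n = 4-16.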

Data set [2] has as its target T2, AURKB (Aurora kinase B) (Homo sapiens, UniProt Q96GD4). The experiment in a line: Inhibition of AURKB in human HEK293T cells assessed as reduction in cell viability at 3 uM measured after 48 hrs relative to control. The format is cell-based, HEK-293T. The gist of the method: as §1
Data set [3] deals with T3, Dual specificity tyrosine-phosphorylation-regulated kinase 1A (Homo sapiens, UniProt Q13627). The experiment in a line: Inhibition of DYRK1A in human pancreatic islets assessed as induction of pancreatic beta-cells replication measured after 48 hrs by Hoechst 33342 staining based analysis. The gist of the method:
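Human islets (85-95% purity) rested 12 h in low-glucose DMEM with 10% FBS and 20 nM exendin-4. Dispersed to single cells and plated on 804G-conditioned-matrix 384-well plates for 48 h. Treated 48 h, then fixed with 4% PFA. Stained with anti-insulin, anti-Ki-67 and 4 μM Hoechst 33342; Ki67+Insulin+/Insulin+ scored by high-content imaging against per-plate cutoffs.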

Data set [4] addresses T3, Dual specificity tyrosine-phosphorylation-regulated kinase 1A. The experiment in a line: Inhibition of human DYRK1A transfected in HEK293T cells co-transfected with Renilla plasmid, pGL3-NFAT and NFATc1 assessed as derepression of NFAT-dependent luciferase activity measured after 48 hrs by luciferase assay. The format is cell-based, HEK-293T. The essentials: (§2)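 HEK293T cells transfected with PEI using DYRK1A, Renilla plasmid, IL-2-based pGL3-NFAT firefly reporter and NFATc1. Next day the same transfected population was split into 96-well plates; 6 h later cells were treated for 48 h (11-point dose curve, n = 4), then lysed. EC50 from firefly/Renilla ratio, 4-parameter agonist fit. CC50 from loss of constitutive Renilla signal, 4-parameter inhibitor fit.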

The next data set deals with HEK-293T. As to the kind of experiment: Cytotoxicity against human HEK293T cells transfected with DYRK1A co-tranfected with Renilla plasmid, pGL3-NFAT and NFATc1 assessed as reduction in luciferase activity by measuring cell number. The format is cell-based. As to conditions: hek-293t. The essentials: as §2
Data set [5] deals with T4, Tyrosine-protein kinase ABL1 (Homo sapiens, UniProt P00519). The experiment in a line: Inhibition of wild-type human non-phosphorylated ABL1 (S229 to K512 residues) expressed in mammalian expression system assessed as residual activity at 100 nM by Kinomescan method relative to control. The essentials:
(§3)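 Kinase panel of 468 kinases, scored as residual activity at 100 nM or 500 nM test compound.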

The target of data set [6] is T4, Tyrosine-protein kinase ABL1. As to the kind of experiment: Inhibition of wild-type human phosphorylated ABL1 (S229 to K512 residues) expressed in mammalian expression system assessed as residual activity at 100 nM by Kinomescan method relative to control. The essentials: as §3
Data set [7] deals with T3, Dual specificity tyrosine-phosphorylation-regulated kinase 1A. The experiment in a line: Inhibition of wild-type human partial length DYRK1A (H129 to S509 residues) expressed in mammalian expression system assessed as residual activity at 100 nM by Kinomescan method relative to control. The gist of the method:
as §3

Data set [8] concerns the target T5, Aurora kinase A (Homo sapiens) (UniProt O14965).
T5 sequence (whole entry): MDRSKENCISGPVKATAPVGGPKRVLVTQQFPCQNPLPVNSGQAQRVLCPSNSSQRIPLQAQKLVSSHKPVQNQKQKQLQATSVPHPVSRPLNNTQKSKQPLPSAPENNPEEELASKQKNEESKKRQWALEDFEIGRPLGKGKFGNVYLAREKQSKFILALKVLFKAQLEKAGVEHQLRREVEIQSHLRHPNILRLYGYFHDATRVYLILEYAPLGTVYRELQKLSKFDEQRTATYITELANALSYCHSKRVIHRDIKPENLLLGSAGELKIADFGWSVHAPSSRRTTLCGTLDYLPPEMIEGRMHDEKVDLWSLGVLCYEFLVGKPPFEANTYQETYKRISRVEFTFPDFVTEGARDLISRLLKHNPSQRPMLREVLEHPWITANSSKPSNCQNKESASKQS
The experiment in a line: Inhibition of wild-type human partial length AURKA (E122 to K401 residues) expressed in mammalian expression system assessed as residual activity at 100 nM by Kinomescan method relative to control. The essentials:
as §3

In data set [9] the target is T1, Aurora kinase B. As to the kind of experiment: Inhibition of wild-type human partial length AURKB (D25 to A303 residues) expressed in mammalian expression system assessed as residual activity at 100 nM by Kinomescan method relative to control. The gist of the method:
as §3

Data set [10] deals with Dual specificity mitogen-activated protein kinase kinase 1 (Homo sapiens) (UniProt Q02750). As to the kind of experiment: Inhibition of wild-type human full length MEK1 (M1 to V393 residues) expressed in mammalian expression system assessed as residual activity at 100 nM by Kinomescan method relative to control. The gist of the method:
as §3

The target of data set [11] is Dual specificity mitogen-activated protein kinase kinase 2 (Homo sapiens) (UniProt P36507). As to the kind of experiment: Inhibition of wild-type human full length MEK2 (M1 to V400 residues) expressed in mammalian expression system assessed as residual activity at 100 nM by Kinomescan method relative to control. The gist of the method: as §3
The target of data set [12] is T3, Dual specificity tyrosine-phosphorylation-regulated kinase 1A. As to the kind of experiment: Binding affinity to wild-type human partial length DYRK1A (H129 to S509 residues) expressed in mammalian expression system by Kinomescan method. The essentials:
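Kd measured in a KdELECT binding assay using an 11-point, 3-fold dilution series with three DMSO control points.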

The nature of data set [13]: Cytotoxicity against mouse R7T1 cells assessed as reduction in cell viability measured after 48 hrs by Hoechst 33342 staining based analysis. The gist of the method:
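Mouse R7T1 β-cells cultured in high-glucose DMEM with 10% FBS, doxycycline and pyruvate, plated at 25,000 cells/well. Treated in quadruplicate 6 h later (0.169–10,000 nM) for 48 h. Cells fixed in paraformaldehyde and stained with 4 μM Hoechst 33342; nuclei counted by high-content imaging.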

The target in data set [14] is T2, AURKB (Aurora kinase B). The experiment in a line: Inhibition of AURKB in human HEK293T cells assessed as reduction in cell viability at 10 uM measured after 48 hrs relative to control. The format is cell-based, HEK-293T. The gist of the method:
as §1

T1 sequence (Q96GD4 whole entry): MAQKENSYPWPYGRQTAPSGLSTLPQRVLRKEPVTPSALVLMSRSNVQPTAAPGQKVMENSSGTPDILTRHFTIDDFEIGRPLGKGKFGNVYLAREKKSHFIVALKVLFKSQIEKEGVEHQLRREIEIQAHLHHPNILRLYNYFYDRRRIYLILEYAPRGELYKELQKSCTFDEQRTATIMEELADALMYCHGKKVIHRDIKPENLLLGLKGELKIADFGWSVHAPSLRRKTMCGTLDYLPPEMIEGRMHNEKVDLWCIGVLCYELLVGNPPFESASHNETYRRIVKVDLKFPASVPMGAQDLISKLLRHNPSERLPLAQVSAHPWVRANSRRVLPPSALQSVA
T2 sequence (Q96GD4 whole entry): as above
T4 sequence (P00519 whole entry, the tested form may be a part): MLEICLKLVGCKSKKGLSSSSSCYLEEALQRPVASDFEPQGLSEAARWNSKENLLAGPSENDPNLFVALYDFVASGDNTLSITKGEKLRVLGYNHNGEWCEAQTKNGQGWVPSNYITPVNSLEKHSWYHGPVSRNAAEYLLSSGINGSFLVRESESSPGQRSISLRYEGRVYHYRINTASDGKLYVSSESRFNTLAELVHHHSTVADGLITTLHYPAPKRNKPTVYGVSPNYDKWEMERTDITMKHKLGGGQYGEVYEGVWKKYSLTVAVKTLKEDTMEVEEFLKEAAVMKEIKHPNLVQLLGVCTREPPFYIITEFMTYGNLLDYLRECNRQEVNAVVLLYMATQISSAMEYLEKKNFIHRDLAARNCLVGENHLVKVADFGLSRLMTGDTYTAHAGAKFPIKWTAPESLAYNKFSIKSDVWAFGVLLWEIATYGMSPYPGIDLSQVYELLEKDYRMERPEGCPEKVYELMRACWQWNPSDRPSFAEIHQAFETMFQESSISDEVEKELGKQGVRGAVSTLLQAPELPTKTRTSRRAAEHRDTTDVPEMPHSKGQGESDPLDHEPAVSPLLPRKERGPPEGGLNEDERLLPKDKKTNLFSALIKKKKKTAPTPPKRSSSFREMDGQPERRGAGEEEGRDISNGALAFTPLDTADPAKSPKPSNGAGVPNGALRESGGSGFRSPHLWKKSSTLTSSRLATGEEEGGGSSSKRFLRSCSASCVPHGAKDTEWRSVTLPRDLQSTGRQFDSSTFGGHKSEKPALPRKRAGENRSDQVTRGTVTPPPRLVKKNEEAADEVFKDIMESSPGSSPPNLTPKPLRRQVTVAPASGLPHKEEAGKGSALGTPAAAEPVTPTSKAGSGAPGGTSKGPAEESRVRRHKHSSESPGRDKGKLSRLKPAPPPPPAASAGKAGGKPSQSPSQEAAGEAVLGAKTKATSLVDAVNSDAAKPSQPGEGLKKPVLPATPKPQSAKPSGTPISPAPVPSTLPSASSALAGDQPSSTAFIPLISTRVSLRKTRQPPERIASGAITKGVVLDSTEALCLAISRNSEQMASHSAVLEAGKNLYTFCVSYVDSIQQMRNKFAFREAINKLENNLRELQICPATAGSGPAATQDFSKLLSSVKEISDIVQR
Sequence of Dual specificity mitogen-activated protein kinase kinase 1 (Homo sapiens) (Q02750 whole entry, the tested form may be a part): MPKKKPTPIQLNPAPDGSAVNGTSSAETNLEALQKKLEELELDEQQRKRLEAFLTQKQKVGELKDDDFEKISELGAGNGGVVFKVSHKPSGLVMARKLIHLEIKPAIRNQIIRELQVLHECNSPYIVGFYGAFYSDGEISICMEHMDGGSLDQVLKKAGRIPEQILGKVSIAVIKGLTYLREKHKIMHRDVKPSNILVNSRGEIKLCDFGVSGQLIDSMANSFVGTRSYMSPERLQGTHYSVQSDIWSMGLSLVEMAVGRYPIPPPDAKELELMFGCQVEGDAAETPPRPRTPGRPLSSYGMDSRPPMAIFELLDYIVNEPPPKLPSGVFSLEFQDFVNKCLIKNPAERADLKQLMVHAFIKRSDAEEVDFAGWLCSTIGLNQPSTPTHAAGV
Sequence of Dual specificity mitogen-activated protein kinase kinase 2 (Homo sapiens) (P36507 whole entry, the tested form may be a part): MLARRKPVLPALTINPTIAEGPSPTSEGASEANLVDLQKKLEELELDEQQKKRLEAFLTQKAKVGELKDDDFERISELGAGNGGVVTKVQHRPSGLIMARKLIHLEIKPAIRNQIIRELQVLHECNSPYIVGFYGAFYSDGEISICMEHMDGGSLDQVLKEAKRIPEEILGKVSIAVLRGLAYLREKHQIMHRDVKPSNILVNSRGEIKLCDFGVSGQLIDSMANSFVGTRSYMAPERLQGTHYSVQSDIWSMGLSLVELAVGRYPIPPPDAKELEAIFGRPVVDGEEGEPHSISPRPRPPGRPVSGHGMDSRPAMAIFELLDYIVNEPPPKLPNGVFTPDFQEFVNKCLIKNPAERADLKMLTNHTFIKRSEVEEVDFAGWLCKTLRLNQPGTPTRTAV

In the case of `Cn1c(=O)c(F)c(Nc2ccc(I)cc2F)c2c(=O)n(C[C@@H](O)CO)cnc21` [TAK-733], on Aurora kinase B [1], the “inhibition (INH)” value was “Not Active”.

For the molecule `O=C(O)[C@]1(Cc2cccc(Nc3nccs3)n2)CC[C@@H](Oc2cccc(Cl)c2F)CC1` [MK-5108], the inhibition at 48 h, 3 µM at AURKB (Aurora kinase B) [2] came out at 24%.

In the case of `CC(=O)c1cnc2ccc(-c3cc(Cl)c(O)c(Cl)c3)nc2c1N[C@H]1CC[C@H](CN(C)C)CC1`, in data set [3], the MEC was found to be 5 nM. For the same molecule, in data set [4], the 50% effective concentration (EC50) came out at 5 nM. Besides, the CC50 worked out at 64 nM with HEK-293T and 20 nM in data set [13]. For the same molecule, the Activity came out at 0% in data set [5]; 0% in [6]; 0% in data set [7]; 6.6% in data set [8]; 0.65% on Aurora kinase B [9]; 1.7% in data set [10]. In addition, the Activity in data set [11] amounted to 1.7%. The molecule further had a Kd in [12] of 0.12 nM.

In the case of `O=C(NC[C@H](O)CO)c1ccncc1Nc1ccc(I)cc1F` [PIMASERTIB], the inhibition at 48 h, 10 µM at AURKB (Aurora kinase B) [14] was found to be 10%.
